Source: ChEMBL document CHEMBL1123778, “Synthesis and 5-lipoxygenase inhibitory activity of 5-hydroperoxy-6,8,11,14-eicosatetraenoic acid analogues” (J Med Chem, 1987)

Biological target: T1, Polyunsaturated fatty acid 5-lipoxygenase (Rattus norvegicus, UniProt P12527)
T1 sequence (P12527 whole entry): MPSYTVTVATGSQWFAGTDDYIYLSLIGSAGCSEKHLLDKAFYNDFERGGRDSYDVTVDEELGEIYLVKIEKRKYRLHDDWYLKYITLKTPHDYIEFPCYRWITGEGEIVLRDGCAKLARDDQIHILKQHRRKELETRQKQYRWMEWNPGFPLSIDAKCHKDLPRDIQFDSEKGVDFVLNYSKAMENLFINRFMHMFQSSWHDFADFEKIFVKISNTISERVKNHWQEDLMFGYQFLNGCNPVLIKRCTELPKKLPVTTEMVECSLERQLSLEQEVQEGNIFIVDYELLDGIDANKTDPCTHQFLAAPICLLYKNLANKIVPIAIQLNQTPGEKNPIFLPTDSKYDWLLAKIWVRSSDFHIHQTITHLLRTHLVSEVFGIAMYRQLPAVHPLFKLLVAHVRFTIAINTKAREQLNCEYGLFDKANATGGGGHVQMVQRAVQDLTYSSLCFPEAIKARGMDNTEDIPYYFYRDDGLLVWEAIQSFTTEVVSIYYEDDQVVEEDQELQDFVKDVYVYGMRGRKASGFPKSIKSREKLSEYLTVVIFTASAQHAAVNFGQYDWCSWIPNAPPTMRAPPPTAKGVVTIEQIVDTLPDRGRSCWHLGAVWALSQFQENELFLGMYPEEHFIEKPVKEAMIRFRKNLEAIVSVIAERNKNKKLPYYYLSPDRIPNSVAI
Experiment: In vitro inhibitory activity against 5-lipoxygenase from rat basophilic leukemia cells.

Row | SMILES | IC50 [µM]
1 | CCCCC/C=C\C/C=C\C/C=C\C=C\C(CCCO)CCCC(=O)O (centres undefined) | 97
2 | CCCCC/C=C\C/C=C\C/C=C\C=C\C(CCCC(=O)O)CC(=O)O (centres undefined) | 96
3 | CCCCC/C=C\C/C=C\C/C=C\C=C\C1CCCC(=O)O1 (centres undefined) | 27
4 | CCCCC/C=C\C/C=C\C/C=C\C=C\C(CCCC(=O)O)OC(C)=O (centres undefined) | 68
5 | CCCCC/C=C\C/C=C\C/C=C\C=C\C(CCCS)CCCC(=O)O (centres undefined) | 36
6 | CCCCC/C=C\C/C=C\C/C=C\C=C\C(CCS)CCCC(=O)O (centres undefined) | 25
7 | CCCCC/C=C\C/C=C\C/C=C\C=C\C(CO)CCCC(=O)O (centres undefined) | 29
8 | CCCCC/C=C\C/C=C\C/C=C\C/C=C\CCCC(=O)NO | 2.2
9 | CCCCC/C=C\C/C=C\C/C=C\C=C\C1CC(=O)CC(CC(=O)O)C1 (centres undefined) | 59

Now from value to molecule:

Row | IC50 [µM] | SMILES
10 | 10 | CCCCC/C=C\C/C=C\C/C=C\C=C\C1CCCC(=O)N1 (centres undefined)
11 | 2.8 | CCCCC/C=C\C/C=C\C/C=C\C=C\C(CCCC(=O)O)CCC(=O)NO (centres undefined)
12 | 18 | CCCCC/C=C\C/C=C\C/C=C\C=C\C(=O)CCCC(=O)O [5-OXO-ETE]
13 | 2.1 | CCCCC/C=C\C/C=C\C/C=C\C=C\C(O)CCCC(=O)NO (centres undefined)
14 | 7 | CCCCC/C=C\C/C=C\C\C=C/C=C/C(CCCC(=O)O)=N/NC(N)=O
15 | 0.19 | CCCCC/C=C\C/C=C\C/C=C\C=C\C(CCCC(=O)O)CC(=O)NO (centres undefined)
16 | 25 | CCCCC/C=C\C/C=C\C/C=C\C=C\C(N)CCCC(=O)O (centres undefined)
17 | 21 | CCCCC/C=C\C/C=C\C/C=C\C=C\C(CCCC(=O)O)NO (centres undefined)
18 | 7.6 | CCCCC/C=C\C/C=C\C/C=C\C=C\C(S)CCCC(=O)O (centres undefined)
19 | 1.4 | CCCCC/C=C\C/C=C\C/C=C\C=C\C(CCCC(=O)O)C(=O)NO (centres undefined)
20 | 22 | CCCCC/C=C\C/C=C\C/C=C\C=C\C(CCO)CCCC(=O)O (centres undefined)
21 | 7.9 | CCCCC/C=C\C/C=C\C\C=C/C=C/C(CCCC(=O)O)=N/N=C(/N)S
22 | 11 | CCCCC/C=C\C/C=C\C\C=C/C=C/C(CCCC(=O)O)=N/O
23 | 11 | CCCCC/C=C\C/C=C\C/C=C\C=C\C(CS)CCCC(=O)O (centres undefined)

Biological target: T2, Polyunsaturated fatty acid 5-lipoxygenase (Rattus norvegicus) (UniProt P12527)
T2 sequence (whole entry): T1 sequence (P12527 whole entry)
Experiment: In vitro inhibitory activity against 5-Lipoxygenase from rat basophilic leukemia cells at 30 uM concentration
Procedure, shortened: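 20000g supernatant of homogenized RBL-1 cells (7.5×10^6 cell equivalents/mL) preincubated 20 min at 37 °C with inhibitor or vehicle (2% Me₂SO) in pH 6.8 BES/PIPES buffer with EDTA, NaCl, 0.7 mM CaCl₂. Reaction started with 66 μM [¹⁴C]arachidonic acid. [¹⁴C]-5-HETE counted by liquid scintillation, corrected for [³H]-5-HETE recovery. Inhibition = % reduction vs control.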

Row | inhibition [%] | SMILES
24 | 27 | CCCCC/C=C\C/C=C\C/C=C\C=C\C1CCCC(=O)C1 (centres undefined)
